Data on 10 compounds can be found in ChEMBL document CHEMBL3259715, “Shuttle-cargo fusion molecules of transport peptides and the hD2/3 receptor antagonist fallypride: a feasible approach to preserve ligand-receptor binding?” (J Med Chem, 2014).

Data set [1] can be described thus: Activity at P-gp in hCMEC/D3 cells at 0.1 to 50 uM after 15 mins by calcein-AM assay. In kind it is ADME, cell-based. Conditions: human, cmec/d3, 0.25 h; call rule not given here.
In data set [2] the target is D(2) dopamine receptor (Homo sapiens, UniProt P14416). The data set can be described thus: Displacement of [3H]spiperone from human D2 receptor transfected in HEK cells. In kind it is cell-based, HEK293. A general note: Loss of bound radioactivity is the signal in a displacement assay; it reports binding, not function.
D(2) dopamine receptor, sequence (P14416 whole entry): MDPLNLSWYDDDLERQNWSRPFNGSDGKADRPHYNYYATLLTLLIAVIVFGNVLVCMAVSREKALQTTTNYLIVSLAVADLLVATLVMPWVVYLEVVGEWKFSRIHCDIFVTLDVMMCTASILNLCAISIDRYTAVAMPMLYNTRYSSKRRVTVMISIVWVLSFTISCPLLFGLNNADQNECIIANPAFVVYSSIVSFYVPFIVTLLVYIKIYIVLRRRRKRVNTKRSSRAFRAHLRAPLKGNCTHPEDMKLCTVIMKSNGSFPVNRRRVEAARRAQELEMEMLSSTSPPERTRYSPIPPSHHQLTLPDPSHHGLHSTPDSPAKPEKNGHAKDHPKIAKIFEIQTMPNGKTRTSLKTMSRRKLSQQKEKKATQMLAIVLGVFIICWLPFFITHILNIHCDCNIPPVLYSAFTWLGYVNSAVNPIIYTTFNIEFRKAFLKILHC
Data set [3] can be described thus: Cytotoxicity against hCMEC/D3 cells at 0.1 to 50 uM after 4 hrs by Alamar Blue assay. It counts as cell-based. The conditions noted are these: human, hcmec/d3, 4 h. In outline:
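Cytotoxicity was tested by AlamarBlue on hCMEC/D3 cells, the same cells used for the calcein assay. The read-out is the fall in metabolic activity, seen as reduced redox potential of viable cells.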

Turning to `C=CCN1CCC[C@H]1CNC(=O)c1cc(CCCSC2CC(=O)N(CCCCCC(=O)NCCOCCOCCOCCOCCC(=O)N[C@@H](CCCCNC(=O)O/N=C/c3ccc([Si](F)(C(C)(C)C)C(C)(C)C)cc3)C(=O)N[C@@H](Cc3cnc[nH]3)C(=O)N[C@@H](C)C(=O)N[C@H](C(=O)N[C@@H](Cc3ccc(O)cc3)C(=O)N3CCC[C@H]3C(=O)N[C@@H](CCCNC(=N)N)C(=O)N[C@@H](Cc3cnc[nH]3)C(=O)O)[C@@H](C)CC)C2=O)cc(OC)c1OC` (stereo not given in full), the Activity entry in data set [1] is recorded as “Not Active”; in data set [3], “Non-toxic”. In addition, in data set [2], the Ki – broadly, a dissociation constant, usually derived from enzyme kinetics or from competition with a known ligand – was determined as 5.98 nM.
As to `C=CCN1CCC[C@H]1CNC(=O)c1cc(CCCSC2CC(=O)N(CCCCCC(=O)NCCOCCOCCOCCOCCC(=O)N[C@@H](CCCCNC(=O)CN3CCN(CC(=O)O)CCN(CC(=O)O)CCN(CC(=O)O)CC3)C(=O)N[C@@H](Cc3cnc[nH]3)C(=O)N[C@@H](C)C(=O)N[C@H](C(=O)N[C@@H](Cc3ccc(O)cc3)C(=O)N3CCC[C@H]3C(=O)N[C@@H](CCCNC(=N)N)C(=O)N[C@@H](Cc3cnc[nH]3)C(=O)O)[C@@H](C)CC)C2=O)cc(OC)c1OC` (stereo not given in full), the Activity entry in data set [1] is recorded as “Not Active”; in data set [3], “Non-toxic”. In data set [2], this compound registered a Ki of 52 nM.
Take `C=CCN1CCC[C@H]1CNC(=O)c1cc(CCCSC2CC(=O)N(CCCCCC(=O)NCCOCCOCCOCCOCCC(=O)N[C@@H](Cc3cnc[nH]3)C(=O)N[C@@H](C)C(=O)N[C@H](C(=O)N[C@@H](Cc3ccc(O)cc3)C(=O)N3CCC[C@H]3C(=O)N[C@@H](CCCNC(=N)N)C(=O)N[C@@H](Cc3cnc[nH]3)C(=O)O)[C@@H](C)CC)C2=O)cc(OC)c1OC` (stereo not given in full): the Activity entry in data set [1] is recorded as “Not Active”; in data set [3], “Non-toxic”. Besides, the Ki in data set [2] was determined as 1.47 nM.
In data set [2], `C=CCN1CCC[C@H]1CNC(=O)c1cc(CCCSC2CC(=O)N(CCCCCC(=O)NCCOCCOCCOCCOCCC(=O)N[C@H](C(=O)N[C@@H](Cc3ccccc3)C(=O)N[C@@H](Cc3ccccc3)C(=O)N[C@@H](Cc3ccc(O)cc3)C(=O)NCC(=O)NCC(=O)N[C@@H](CO)C(=O)N[C@@H](CCCNC(=N)N)C(=O)NCC(=O)N[C@@H](CCCCNC(=O)CN3CCN(CC(=O)O)CCN(CC(=O)O)CCN(CC(=O)O)CC3)C(=O)N[C@@H](CCCNC(=N)N)C(=O)N[C@@H](CC(N)=O)C(=O)N[C@@H](CC(N)=O)C(=O)N[C@@H](Cc3ccccc3)C(=O)N[C@@H](CCCCN)C(=O)N[C@H](C(=O)N[C@@H](CCC(=O)O)C(=O)N[C@@H](CCC(=O)O)C(=O)N[C@@H](Cc3ccc(O)cc3)C(=O)O)[C@@H](C)O)[C@@H](C)O)C2=O)cc(OC)c1OC` (stereo not given in full) showed a Ki of 26.1 nM.
H-VQRKRQKLMP-OH: in data set [2], the Ki is > 1000 nM.
Still for that read-out and setting: under `C=CCN1CCC[C@H]1CNC(=O)c1cc(CCCSC2CC(=O)N(CCCCCC(=O)N[C@@H](CCCNC(=N)N)C(=O)N[C@@H](CCC(N)=O)C(=O)N[C@H](C(=O)N[C@@H](CCCCN)C(=O)N[C@H](C(=O)N[C@@H](Cc3c[nH]c4ccccc34)C(=O)N[C@@H](Cc3ccccc3)C(=O)N[C@@H](CCC(N)=O)C(=O)N[C@@H](CC(N)=O)C(=O)N[C@@H](CCCNC(=N)N)C(=O)N[C@@H](CCCNC(=N)N)C(=O)N[C@@H](CCSC)C(=O)N[C@@H](CCCCN)C(=O)N[C@@H](Cc3c[nH]c4ccccc34)C(=O)N[C@@H](CCCCN)C(=O)N[C@@H](CCCCN)C(=O)O)[C@@H](C)CC)[C@@H](C)CC)C2=O)cc(OC)c1OC` (stereo not given in full) stands 8.14 nM; under `C=CCN1CCC[C@H]1CNC(=O)c1cc(CCCSC2CC(=O)N(CCCCCC(=O)NCCOCCOCCOCCOCCOCCOCCOCCOCCOCCOCCOCCOCCC(=O)N[C@@H](Cc3cnc[nH]3)C(=O)N[C@@H](C)C(=O)N[C@H](C(=O)N[C@@H](Cc3ccc(O)cc3)C(=O)N3CCC[C@H]3C(=O)N[C@@H](CCCNC(=N)N)C(=O)N[C@@H](Cc3cnc[nH]3)C(=O)O)[C@@H](C)CC)C2=O)cc(OC)c1OC` (stereo not given in full), 25.3 nM.
For the compound `CC[C@H](C)[C@H](NC(=O)[C@H](C)NC(=O)[C@@H](N)Cc1cnc[nH]1)C(=O)N[C@@H](Cc1ccc(O)cc1)C(=O)N1CCC[C@H]1C(=O)N[C@@H](CCCNC(=N)N)C(=O)N[C@@H](Cc1cnc[nH]1)C(=O)O`, the results for the Activity result in data set [1] and in data set [3] were “Not Active” and “Non-toxic”, respectively. Further, the Ki in data set [2] is > 1000 nM.
In data set [2], `C=CCN1CCC[C@H]1CNC(=O)c1cc(CCCSC2CC(=O)N(CCCCCC(=O)NCCOCCOCCOCCOCCOCCOCCOCCOCCC(=O)N[C@H](C(=O)N[C@@H](Cc3ccccc3)C(=O)N[C@@H](Cc3ccccc3)C(=O)N[C@@H](Cc3ccc(O)cc3)C(=O)NCC(=O)NCC(=O)N[C@@H](CO)C(=O)N[C@@H](CCCNC(=N)N)C(=O)NCC(=O)N[C@@H](CCCCNC(=O)CN3CCN(CC(=O)O)CCN(CC(=O)O)CCN(CC(=O)O)CC3)C(=O)N[C@@H](CCCNC(=N)N)C(=O)N[C@@H](CC(N)=O)C(=O)N[C@@H](CC(N)=O)C(=O)N[C@@H](Cc3ccccc3)C(=O)N[C@@H](CCCCN)C(=O)N[C@H](C(=O)N[C@@H](CCC(=O)O)C(=O)N[C@@H](CCC(=O)O)C(=O)N[C@@H](Cc3ccc(O)cc3)C(=O)O)[C@@H](C)O)[C@@H](C)O)C2=O)cc(OC)c1OC` (stereo not given in full) yielded a Ki of 42.8 nM.
With `C=CCN1CCC[C@H]1CNC(=O)c1cc(CCCSC2CC(=O)N(CCCCCC(=O)N[C@H](C(=O)N[C@@H](Cc3ccccc3)C(=O)N[C@@H](Cc3ccccc3)C(=O)N[C@@H](Cc3ccc(O)cc3)C(=O)NCC(=O)NCC(=O)N[C@@H](CO)C(=O)N[C@@H](CCCNC(=N)N)C(=O)NCC(=O)N[C@@H](CCCCNC(=O)CN3CCN(CC(=O)O)CCN(CC(=O)O)CCN(CC(=O)O)CC3)C(=O)N[C@@H](CCCNC(=N)N)C(=O)N[C@@H](CC(N)=O)C(=O)N[C@@H](CC(N)=O)C(=O)N[C@@H](Cc3ccccc3)C(=O)N[C@@H](CCCCN)C(=O)N[C@H](C(=O)N[C@@H](CCC(=O)O)C(=O)N[C@@H](CCC(=O)O)C(=O)N[C@@H](Cc3ccc(O)cc3)C(=O)O)[C@@H](C)O)[C@@H](C)O)C2=O)cc(OC)c1OC` (stereo not given in full), the Activity result in data set [1] is given as “Not Active”; in data set [3] it was “Non-toxic”. This compound also displayed an inhibition constant (Ki) in data set [2] of 8.01 nM.
